Data on 27 compounds can be found in ChEMBL document CHEMBL4043276, “Design, synthesis and biological evaluation of 2-acetyl-5-O-(amino-alkyl)phenol derivatives as multifunctional agents for the treatment of Alzheimer's disease” (Bioorg Med Chem Lett, 2017).

One series deals with Acetylcholinesterase (Electrophorus electricus, UniProt O42275). As to the kind of experiment: Inhibition of electric eel AChE using acetylthiocholine as substrate incubated for 15 mins by Ellman's method. (DTNB colorimetry detects thiols as they appear.)
Chain of Acetylcholinesterase (O42275 whole entry): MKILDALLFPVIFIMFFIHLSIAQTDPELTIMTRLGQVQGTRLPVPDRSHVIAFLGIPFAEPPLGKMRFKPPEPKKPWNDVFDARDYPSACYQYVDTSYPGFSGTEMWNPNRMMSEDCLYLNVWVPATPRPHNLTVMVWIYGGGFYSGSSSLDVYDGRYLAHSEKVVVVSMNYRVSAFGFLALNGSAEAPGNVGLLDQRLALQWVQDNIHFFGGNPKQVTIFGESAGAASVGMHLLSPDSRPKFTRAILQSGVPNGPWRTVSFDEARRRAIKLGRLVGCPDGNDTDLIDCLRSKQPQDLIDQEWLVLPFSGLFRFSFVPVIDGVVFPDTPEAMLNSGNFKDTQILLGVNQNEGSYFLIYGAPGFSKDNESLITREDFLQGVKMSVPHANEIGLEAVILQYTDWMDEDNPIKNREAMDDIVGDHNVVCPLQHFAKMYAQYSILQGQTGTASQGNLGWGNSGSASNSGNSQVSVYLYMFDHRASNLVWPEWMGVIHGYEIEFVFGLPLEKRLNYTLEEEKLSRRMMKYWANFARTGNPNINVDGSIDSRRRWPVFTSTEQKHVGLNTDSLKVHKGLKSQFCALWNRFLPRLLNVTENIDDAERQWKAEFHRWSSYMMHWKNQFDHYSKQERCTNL
Series [1] addresses T1, Amine oxidase [flavin-containing] A (Homo sapiens, UniProt P21397).
T1 sequence (P21397 whole entry): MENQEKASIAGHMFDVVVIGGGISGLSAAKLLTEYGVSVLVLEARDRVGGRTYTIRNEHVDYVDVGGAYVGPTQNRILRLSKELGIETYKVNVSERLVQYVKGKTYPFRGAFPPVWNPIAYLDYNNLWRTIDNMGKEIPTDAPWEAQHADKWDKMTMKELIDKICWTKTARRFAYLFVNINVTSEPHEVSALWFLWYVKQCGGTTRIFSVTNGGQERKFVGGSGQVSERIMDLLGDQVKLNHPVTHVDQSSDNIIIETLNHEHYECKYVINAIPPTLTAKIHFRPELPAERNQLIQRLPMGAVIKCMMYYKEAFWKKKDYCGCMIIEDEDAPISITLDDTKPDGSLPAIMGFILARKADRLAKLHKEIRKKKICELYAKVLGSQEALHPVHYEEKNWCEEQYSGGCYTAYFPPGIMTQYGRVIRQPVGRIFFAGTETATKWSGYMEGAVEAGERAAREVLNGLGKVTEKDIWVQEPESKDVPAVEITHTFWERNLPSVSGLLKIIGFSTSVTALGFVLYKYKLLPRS
As to the kind of experiment: Inhibition of recombinant human MAO-A at 10 uM using kynuramine as substrate after 30 mins by fluorescence method relative to control. The following applies: 0.5 h.

In series [2] the target is BuChE (butyrylcholinesterase) (Equus caballus, UniProt P81908). As to the kind of experiment: Inhibition of equine serum BuChE at 50 uM incubated for 15 mins by Ellman's method relative to control. The conditions noted are these: horse.
Chain of BuChE (butyrylcholinesterase) (P81908 whole entry): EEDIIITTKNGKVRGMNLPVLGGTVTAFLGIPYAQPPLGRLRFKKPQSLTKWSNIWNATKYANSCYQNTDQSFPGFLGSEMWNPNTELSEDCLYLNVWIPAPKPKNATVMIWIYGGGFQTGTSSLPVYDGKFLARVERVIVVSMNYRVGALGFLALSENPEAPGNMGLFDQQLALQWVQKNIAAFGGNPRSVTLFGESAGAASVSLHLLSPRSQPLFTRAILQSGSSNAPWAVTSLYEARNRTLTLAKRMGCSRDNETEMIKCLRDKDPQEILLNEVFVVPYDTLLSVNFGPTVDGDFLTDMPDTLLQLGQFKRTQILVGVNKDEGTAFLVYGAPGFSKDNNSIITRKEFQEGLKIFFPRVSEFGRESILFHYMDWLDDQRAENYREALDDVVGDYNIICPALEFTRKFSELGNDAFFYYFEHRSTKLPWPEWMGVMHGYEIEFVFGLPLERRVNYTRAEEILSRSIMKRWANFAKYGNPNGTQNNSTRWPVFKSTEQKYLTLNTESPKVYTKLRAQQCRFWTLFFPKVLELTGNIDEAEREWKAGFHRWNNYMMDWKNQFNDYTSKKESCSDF
The target of series [3] is T2, Amine oxidase [flavin-containing] B (Homo sapiens, UniProt P27338).
T2 sequence (P27338 whole entry): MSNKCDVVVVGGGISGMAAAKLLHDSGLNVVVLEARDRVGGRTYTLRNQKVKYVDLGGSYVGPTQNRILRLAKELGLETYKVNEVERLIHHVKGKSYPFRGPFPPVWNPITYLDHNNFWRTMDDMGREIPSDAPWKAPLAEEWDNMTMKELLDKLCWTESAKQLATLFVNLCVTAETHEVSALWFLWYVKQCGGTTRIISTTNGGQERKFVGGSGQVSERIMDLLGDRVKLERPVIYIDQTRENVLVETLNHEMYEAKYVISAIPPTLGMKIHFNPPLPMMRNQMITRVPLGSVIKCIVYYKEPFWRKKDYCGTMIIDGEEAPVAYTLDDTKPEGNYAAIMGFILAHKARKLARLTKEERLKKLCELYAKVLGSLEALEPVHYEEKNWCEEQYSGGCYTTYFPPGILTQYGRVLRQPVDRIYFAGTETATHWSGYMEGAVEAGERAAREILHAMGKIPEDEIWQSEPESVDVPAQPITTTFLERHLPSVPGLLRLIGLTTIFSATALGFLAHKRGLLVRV

A short description of series [4]: Antioxidant activity assessed as trolox equivalent of […]-induced radical scavenging activity measured every minute for 90 mins by ORAC fluorescein assay. Format: functional. The procedure, abridged: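 Measured by the ORAC-FL fluorescein method. Values are given as μM Trolox equivalent per μM of test compound.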
A short description of series [5]: Effective permeability of the compound by PAMPA. Format: physicochemical. The following applies: read-out: Peff. In general terms: The PAMPA barrier holds no transporters, so it reflects passive diffusion.
The target in another series is Cholinesterase (Equus caballus, UniProt P81908). Format: ADME.
Chain of Cholinesterase (P81908 whole entry): as the sequence (P81908 whole entry) above
Series [6] is described as follows: Selectivity index, ratio of IC50 for equine serum BuChE to IC50 for electric eel AChE. In a few lines:
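IC50 values for E. electricus AChE and equine serum BuChE came from a modified Ellman assay, each the mean of three independent experiments run in triplicate. The selectivity index is the ratio of the two IC50 values.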

For series [7], the target named is Acetylcholinesterase (Electrophorus electricus) (UniProt O42275). As to the kind of experiment: Inhibition of electric eel AChE at 50 uM using acetylthiocholine as substrate incubated for 15 mins by Ellman's method relative to control.
Chain of Acetylcholinesterase (Electrophorus electricus) (O42275 24-633 limits assumed): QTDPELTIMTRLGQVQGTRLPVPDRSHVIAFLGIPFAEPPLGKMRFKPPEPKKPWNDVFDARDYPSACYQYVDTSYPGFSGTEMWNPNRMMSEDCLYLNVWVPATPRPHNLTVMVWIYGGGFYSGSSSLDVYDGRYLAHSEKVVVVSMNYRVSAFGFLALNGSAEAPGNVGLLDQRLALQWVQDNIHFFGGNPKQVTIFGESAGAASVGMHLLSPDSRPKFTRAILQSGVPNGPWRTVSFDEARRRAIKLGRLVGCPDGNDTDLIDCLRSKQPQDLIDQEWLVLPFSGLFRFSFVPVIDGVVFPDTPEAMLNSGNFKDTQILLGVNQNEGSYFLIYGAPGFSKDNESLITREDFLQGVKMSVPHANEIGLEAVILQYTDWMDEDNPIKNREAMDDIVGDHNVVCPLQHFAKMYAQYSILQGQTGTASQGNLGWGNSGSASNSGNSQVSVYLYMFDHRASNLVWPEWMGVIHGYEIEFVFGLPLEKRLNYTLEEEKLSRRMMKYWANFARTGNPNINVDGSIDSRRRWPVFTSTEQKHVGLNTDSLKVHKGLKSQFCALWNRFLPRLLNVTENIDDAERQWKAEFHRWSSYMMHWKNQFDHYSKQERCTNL

As usually defined, the IC50 is the midpoint of a concentration-inhibition curve. Read a low IC50 as greater potency. A word on the inhibition: it is how much of the control response was suppressed. In the case of `CC(=O)c1ccc(OCCCCN2CCN(c3ccccn3)CC2)cc1O`, the IC50 on Acetylcholinesterase was 18.4 µM; in series [3], 12 µM. Besides, in series [1], the inhibition at 10 µM is less than 5%. This compound had an inhibition at 0.25 h, 50 µM in series [2] of less than 5%. For the same compound, the Activity in [4] turned out to be 1.1 equiv.

Turning to `C[C@]12CC[C@H]3[C@@H](CCC4=CC(=O)CC[C@@]43C)[C@@H]1CC[C@@H]2O` [TESTOSTERONE], the Papp in series [5] is 16.3 to 17 ×10⁻⁶ cm/s.

On to `Clc1cccc(Cl)c1N=C1NCCN1` [CLONIDINE], for which, in series [5], the Papp fell in the range of 5.1 to 5.3 ×10⁻⁶ cm/s.

Turning to `CC(=O)c1ccc(OCCCN2CCN(c3ccccn3)CC2)cc1O`, the IC50 was determined as 15.2 µM at Acetylcholinesterase and 11.7 µM in series [3]. The inhibition at 10 µM in series [1] was less than 5%. In [2], this compound had an inhibition at 0.25 h, 50 µM of 8.8%. For the same compound, the Activity in series [4] worked out at 0.98 equiv.

Regarding `CC(=O)c1ccc(OCCCCCCN2CCCCC2)cc1O`, the concentration for half-maximal inhibition (IC50) against Acetylcholinesterase was found to be 2.9 µM; against Cholinesterase it was 45.7 µM; in series [3] it was 26.6 µM. Besides, the inhibition at 10 µM in series [1] is less than 5%. In series [6], the Ratio IC50 is 15.8. The Activity in series [4] worked out at 0.98 equiv.

Regarding `CC(=O)c1ccc(OCCCCN2CCN(Cc3ccccc3)CC2)cc1O`, the IC50 was 2.2 µM against Acetylcholinesterase and 15.9 µM in series [3]. Moreover, the inhibition at 10 µM in series [1] was less than 5%. The inhibition at 0.25 h, 50 µM in [2] is 11.5%. Moreover, in [4], the Activity was determined as 1.4 equiv.

With `CC(=O)c1ccc(OCCCCCN2CCCCC2)cc1O`, the values for the concentration for half-maximal inhibition (IC50) (at Acetylcholinesterase; in series [3]) were 5.5 µM and 6.1 µM, respectively. For the same compound, the inhibition at 10 µM in series [1] is less than 5%. In addition, in series [2], the inhibition at 0.25 h, 50 µM was 27.9%. In [4], the Activity was 1.1 equiv.

Regarding `CC(=O)c1ccc(OCCCCN2CCN(c3ncccn3)CC2)cc1O`, the IC50 was 27.5 µM against Acetylcholinesterase and 15.2 µM in [3]. Moreover, the inhibition at 10 µM in series [1] is less than 5%. Moreover, the inhibition at 0.25 h, 50 µM in [2] was less than 5%. For the same compound, the Activity in series [4] worked out at 0.98 equiv.

Turning to `Cn1c(=O)c2c(ncn2C)n(C)c1=O` [CAFFEINE], the Papp in series [5] was in the range of 1.28 to 1.3 ×10⁻⁶ cm/s.

Consider `CC(=O)c1ccc(OCCCCCCN2CCN(c3ncccn3)CC2)cc1O`, for which the half-maximal inhibitory concentration (IC50) on Acetylcholinesterase came to 57 µM; in [3], 34.6 µM. The inhibition at 10 µM in series [1] is less than 5%. The compound also displayed an inhibition at 0.25 h, 50 µM in series [2] of less than 5%. In addition, the Activity in series [4] came to 0.98 equiv.

`CC(=O)c1ccc(OCCCCCN2CCN(Cc3ccccc3)CC2)cc1O`: the IC50 is 8.5 µM against Acetylcholinesterase, 46.1 µM on Cholinesterase and 26.8 µM in [3]. The inhibition at 10 µM in series [1] is less than 5%. Further, the Ratio IC50 in series [6] was 5.4. Moreover, the Activity in [4] worked out at 1.3 equiv.

As for `CC(=O)c1ccc(OCCCCN2CCCC2)cc1O`, the results for the concentration for half-maximal inhibition (IC50) (against Acetylcholinesterase; in series [3]) were 16.7 µM and 1.8 µM, respectively. Also, the inhibition at 10 µM in series [1] is less than 5%. The compound also showed an inhibition at 0.25 h, 50 µM in series [2] of 18.4%. Also, the Activity in [4] is 1 equiv.

Regarding `CC(=O)c1ccc(OCCCCCCN2CCN(Cc3ccccc3)CC2)cc1O`, the IC50 against Acetylcholinesterase was 16.8 µM; on Cholinesterase it was 75.4 µM; in series [3] it was 30.8 µM. Further, the inhibition at 10 µM in series [1] was less than 5%. Further, the Ratio IC50 in [6] is 4.5. Moreover, the Activity in [4] came to 1.3 equiv.

For the compound `CC(=O)c1ccc(OCCCN2CCCC2)cc1O`, the concentration for half-maximal inhibition (IC50) was found to be 41.3 µM against Acetylcholinesterase and 0.62 µM in [3]. In addition, the inhibition at 10 µM in series [1] was less than 5%. The compound also showed an inhibition at 0.25 h, 50 µM in series [2] of less than 5%. The Activity in series [4] came out at 1 equiv.

Regarding `CC(=O)c1ccc(OCCCCCN2CCCC2)cc1O`, the IC50 on Acetylcholinesterase was found to be 6.3 µM; on Cholinesterase, 37.2 µM; in [3] it was 3.5 µM. The inhibition at 10 µM in series [1] was less than 5%. The Ratio IC50 in series [6] worked out at 5.9. Further, the Activity in series [4] is 1 equiv.

Take `CC(=O)c1ccc(OCCCCN2CCCCC2)cc1O`: the half-inhibitory concentration (IC50) on Acetylcholinesterase was 8.8 µM; in [3], 2.5 µM. Besides, in [1], the inhibition at 10 µM was less than 5%. In series [2], this compound came in with an inhibition at 0.25 h, 50 µM of 21.4%. Further, in series [4], the Activity amounted to 1 equiv.

Consider `Cn1c(=O)c2[nH]cnc2n(C)c1=O.O` [THEOPHYLLINE], for which the Papp in series [5] lay in the range of 0.1 to 0.12 ×10⁻⁶ cm/s.

In the case of `CCn1cc(C(=O)O)c(=O)c2cc(F)c(N3CCNCC3)nc21` [ENOXACIN], the Papp in [5] was 0.47 to 0.9 ×10⁻⁶ cm/s.

Turning to `CC(=O)c1ccc(OCCCCCCN2CCCC2)cc1O`, the IC50 on Acetylcholinesterase was 3.9 µM; against Cholinesterase it was 46.5 µM; in [3] it was 12.2 µM. Further, the inhibition at 10 µM in series [1] was less than 5%. Also, the Ratio IC50 in series [6] was 11.9. Also, in series [4], the Activity is 1 equiv.

As for `CN1C(C(=O)Nc2ccccn2)=C(O)c2ccccc2S1(=O)=O` [PIROXICAM], the Papp in [5] was in the range of 0.72 to 2.5 ×10⁻⁶ cm/s.

Take `CC(=O)c1ccc(OCCCCCN2CCN(c3ccccn3)CC2)cc1O`: the values for the IC50 (against Acetylcholinesterase; in series [3]) were 21.9 µM and 16.7 µM, respectively. In addition, the inhibition at 10 µM in [1] was less than 5%. In addition, the inhibition at 0.25 h, 50 µM in series [2] was less than 5%. For the same compound, in [4], the Activity was found to be 0.99 equiv.

As to `CC(=O)c1ccc(OCCCN2CCN(c3ncccn3)CC2)cc1O`, the IC50 against Acetylcholinesterase came to 26.3 µM; in series [3] it was 15.1 µM. In addition, the inhibition at 10 µM in series [1] was less than 5%. For the same compound, the inhibition at 0.25 h, 50 µM in series [2] was less than 5%. In addition, the Activity in series [4] worked out at 0.95 equiv.

`CC(=O)c1ccc(O)cc1O` registered an inhibition in [7] of less than 5%. Moreover, the inhibition at 0.25 h, 50 µM in [2] was less than 5%. Moreover, the Activity in [4] was 2.5 equiv.

For the compound `CC(=O)c1ccc(OCCCCCN2CCN(c3ncccn3)CC2)cc1O`, the IC50 against Acetylcholinesterase was 51.8 µM; at Cholinesterase, 137 µM; in series [3] it was 15.5 µM. For the same compound, the inhibition at 10 µM in series [1] was less than 5%. In series [6], the Ratio IC50 is 2.6. The Activity in [4] amounted to 1 equiv.

For the compound `CC(=O)c1ccc(OCCCN2CCCCC2)cc1O`, the IC50 at Acetylcholinesterase came out at 29.2 µM; in series [3], 2.8 µM. In addition, in [1], the inhibition at 10 µM was less than 5%. The inhibition at 0.25 h, 50 µM in series [2] was less than 5%. In addition, the Activity in [4] amounted to 1.1 equiv.

As to `CCn1cc(C(=O)O)c(=O)c2cc(F)c(N3CCNCC3)cc21` [NORFLOXACIN], in [5], the Papp was 0.1 to 0.42 ×10⁻⁶ cm/s.

For `CC(=O)c1ccc(OCCCCCCN2CCN(c3ccccn3)CC2)cc1O`, the IC50 came to 25.8 µM against Acetylcholinesterase and 20.7 µM in series [3]. The inhibition at 10 µM in [1] is less than 5%. The same compound displayed an inhibition at 0.25 h, 50 µM in series [2] of less than 5%. Also, the Activity in [4] stood at 1.1 equiv.
